Legend:
[1] = molecular target: T1, Adrenergic receptor beta (Rattus norvegicus) (UniProt P18090+P10608+P26255); test: % specific binding blocked by the compound fraction of 2.6(x10E-6) in beta adrenergic receptor from heart membranes, after serial wash
Summary of the method: (§1)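 Rat heart or lung membranes (ca. 500 or 150 μg protein) preincubated with compound 1 h at 30 °C, centrifuged, then washed five times (resuspend in buffer, 10 min at 30 °C, centrifuge). Residual specific (–)-[³H]dihydroalprenolol binding (5 nM, 20 min, 30 °C, 50 mM Tris/10 mM MgCl₂ pH 7.4; nonspecific defined with 10 μM (±)-alprenolol) compared with washed untreated membranes; percent inhibition, ≥2 experiments in triplicate.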

[2] = molecular target: T1, Adrenergic receptor beta (Rattus norvegicus); test: % specific binding blocked by the compound fraction of 5.6(x10E-6) in beta adrenergic receptor from lung membranes, after serial wash; type: tissue-based; summary of the method: as §1
[3] = molecular target: T1, Adrenergic receptor beta (Rattus norvegicus); test: % specific binding blocked by the compound fraction of 2.6(x10E-6) in beta adrenergic receptor from lung membranes, after serial wash; type: tissue-based; summary of the method: as §1
[4] = molecular target: T1, Adrenergic receptor beta (Rattus norvegicus); test: % specific binding blocked by the compound fraction of 5.6(x10E-6) in beta adrenergic receptor from heart membranes, after serial wash; summary of the method: as §1
[5] = molecular target: T1, Adrenergic receptor beta (Rattus norvegicus); test: % specific binding blocked by the compound fraction of 2.6 (1x10E- 5) in beta adrenergic receptor from lung membranes, after serial wash; type: tissue-based; summary of the method: as §1
[6] = molecular target: T1, Adrenergic receptor beta (Rattus norvegicus); test: % specific binding blocked by the compound fraction of 5.6 (1x10E- 5) in beta adrenergic receptor from lung membranes, after serial wash; type: tissue-based; summary of the method: as §1
[7] = molecular target: T1, Adrenergic receptor beta (Rattus norvegicus); test: % specific binding blocked by the compound fraction of 2.6 (1x10E- 5) in beta adrenergic receptor from heart membranes, after serial wash; summary of the method: as §1
[8] = molecular target: T1, Adrenergic receptor beta (Rattus norvegicus); test: % specific binding blocked by the compound fraction of 5.6 (1x10E- 5) in beta adrenergic receptor from heart membranes, after serial wash; summary of the method: as §1

Structure (SMILES)	Binding [1]	Binding [2]	Binding [3]	Binding [4]	Binding [5]	Binding [6]	Binding [7]	Binding [8]
C=CCc1ccccc1OCC(O)CNC(C)COC(C)COC(C)COCC(C)N (configuration not stated)	3.8%	0%	14%	0%	–	–	–	–
C=CCc1ccccc1OCC(O)CNC(C)COCC(C)OCC(C)OCC(C)N(CC(O)COc1ccccc1CC=C)CC(O)COc1ccccc1CC=C (configuration not stated)	26%	–	68%	–	–	–	–	–
C=CCc1ccccc1OCC(O)CNC(C)COCC(C)OCC(C)OCC(C)NCC(O)COc1ccccc1CC=C (configuration not stated)	42.5%	–	77%	–	–	–	–	–
CC(N)COCC(C)OCC(C)OCC(C)N (configuration not stated)	–	–	–	–	0%	0%	0%	0%

Source: ChEMBL document CHEMBL1122311, “beta-Adrenergic antagonists with multiple pharmacophores: persistent blockade of receptors” (J Med Chem, 1983)
